Laboratory results as given in paper PMC4338372 (FEBS Open Bio, 2015).

B1: ELMO1–727: wild type (murine) ELMO1 protein (protein)
chain: MPPPSDIVKVAIEWPGAYPKLMEIDQKKPLSAIIKEVCDGWSLANHEYFALQHADSSNFYITEKNRNEIKNGTILRLTTSPAQNAQQLHERIQSSSMDAKLEALKDLASLSRDVTFAQEFINLDGISLLTQMVESGTERYQKLQKIMKPCFGDMLSFTLTAFVELMDHGIVSWDTFSVAFIKKIASFVNKSAIDISILQRSLAILESMVLNSHDLYQKVAQEITIGQLIPHLQGTDQEIQTYTIAVINALFLKAPDERRQEMANILAQKQLRYIILTHVIRAQRAINNEMAHQLYVLQVLTFNLLEDRMMTKMDPQDQAQRDIIFELRRIAFDAESEPNNSSGSMEKRKSMYTRDYKKLGFINHVNPAMDFTQTPPGMLALDNMLYFAKHHQDAYIRIVLENSSREDKHECPFGRSSIELTKMLCEILKVGELPSETCNDFHPMFFTHDRSFEEFFCICIQLLNKTWKEMRATSEDFNKVMQVVKEQVMRALTTKPSSLDQFKSKLQNLSYTEILKIRQSERMNQEDFQSRPILELKEKIQPEILELIKQQRLNRLVEGTCFRKLNARRRQDKFWYCRLSPNHKVLHYGDLEESPQGEVPHDSLQDKLPVADIKAVVTGKDCPHMKEKGALKQNKEVLELAFSILYDSNCQLNFIAPDKHEYCIWTDGLNALLGKDMMSDLTRNDLDTLLSMEIKLRLLDLENIQIPDAPPPIPKEPSNYDFVYDCN
modifications: left off: 6His (TEV cleavable), end not stated, kept
B2: ELMO532–707: C-terminal domain of ELMO1 without the polyproline motif (protein)
chain: PILELKEKIQPEILELIKQQRLNRLVEGTCFRKLNARRRQDKFWYCRLSPNHKVLHYGDLEESPQGEVPHDSLQDKLPVADIKAVVTGKDCPHMKEKGALKQNKEVLELAFSILYDSNCQLNFIAPDKHEYCIWTDGLNALLGKDMMSDLTRNDLDTLLSMEIKLRLLDLENIQIP
modifications: left off: 6His (TEV cleavable), end not stated, kept
B3: ELMO532–727: C-terminal domain of ELMO1 with the polyproline motif (protein)
chain: PILELKEKIQPEILELIKQQRLNRLVEGTCFRKLNARRRQDKFWYCRLSPNHKVLHYGDLEESPQGEVPHDSLQDKLPVADIKAVVTGKDCPHMKEKGALKQNKEVLELAFSILYDSNCQLNFIAPDKHEYCIWTDGLNALLGKDMMSDLTRNDLDTLLSMEIKLRLLDLENIQIPDAPPPIPKEPSNYDFVYDCN
modifications: left off: 6His (TEV cleavable), end not stated, kept

Legend:
[1] = target: SH3 domain of Hck (SH3Hck) (Homo sapiens, UniProt P08631); test: Pull-down of 6His-ELMO1 constructs on immobilized GST-SH3Hck; assay type: binding; conditions: bacterially expressed 6His-ELMO1; 1 h at 4 °C; anti-polyHistidine western blot
Summary of the method: (§1)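 GST-tagged SH3 domains (Hck residues 77–141; human DOCK180 residues 9–69) and 6His-ELMO1 (wild type 1–727, 532–727 and 532–707) were made in E. coli BL21(DE3) (1 mM IPTG, LB, 3 h, 37 °C). ELMO1 was purified by Ni–NTA and gel filtration, GST fusions on glutathione resin. ELMO1 was incubated with resin-bound SH3 (1 mg/ml) for 1 h at 4 °C in pH 7.5 Hepes buffer. Beads were washed three times, eluted denaturing, and analysed by SDS–PAGE and anti-His immunoblot.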

[2] = tested on: SH3 domain of DOCK180 (SH3DOCK); test: Pull-down of 6His-ELMO1 constructs on immobilized GST-SH3DOCK; assay type: binding, human; conditions: bacterially expressed 6His-ELMO1; 1 h at 4 °C; anti-polyHistidine western blot
Summary of the method: as §1

[3] = tested on: CLIP-SH3Hck; test: FRET of SNAP-ELMO1 constructs and CLIP-SH3Hck in HEK293T cells by flow cytometry; assay type: cell-based; conditions: HEK293T co-transfected with CLIP-SH3Hck; control CLIP-SH3Hck alone
[4] = target: SH3Hck; test: Solid-phase enzyme immunoassay; assay type: binding; conditions: preliminary solid-phase enzyme immunoassay; data not shown

SH3 domain of Hck (SH3Hck), sequence (P08631 77-141): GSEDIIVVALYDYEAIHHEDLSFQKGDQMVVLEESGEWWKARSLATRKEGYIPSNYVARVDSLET

Molecule	pull-down by immobilized GST-SH3Hck [1]	pull-down by immobilized GST-SH3DOCK [2]	median FRET intensity compared to control cells [3]	dissociation rate of SH3Hck [4]
B1	successfully pulled-down	successfully pulled-down	–	–
B2	–	efficiently pulled-down	–	–
B3	specifically pulled-down	efficiently pulled-down	significantly higher median FRET intensity compared to control cells	ten-micromolar range
